From ChEMBL document CHEMBL1123129, “Hypolipidemic activity of indan-1,3-dione derivatives in rodents” (J Med Chem, 1985)

Tests used:
[1] = molecular target: Acetyl-CoA carboxylase 1 (Mus musculus) (UniProt Q5SWU9); experiment: In Vitro evaluation for the CF1 liver enzyme activity on Acetyl-CoA carboxylase at concentration 200 uM
How it was run: (§1)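 Liver was taken from CF1 male mice and made into 10% homogenates, which were incubated with test compound at 50, 100 or 200 µM. Each enzyme was assayed by its literature method, and protein was measured by Lowry. N = 6. Activity is expressed as % of untreated control ± SD.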

[2] = molecular target: T1, ATP-citrate synthase (Mus musculus) (UniProt Q91V92); experiment: In Vitro evaluation for the CF1 liver enzyme activity on ATP-Citrate Lyase exchange at concentration 50 uM; how it was run: as §1
T1 sequence (whole entry): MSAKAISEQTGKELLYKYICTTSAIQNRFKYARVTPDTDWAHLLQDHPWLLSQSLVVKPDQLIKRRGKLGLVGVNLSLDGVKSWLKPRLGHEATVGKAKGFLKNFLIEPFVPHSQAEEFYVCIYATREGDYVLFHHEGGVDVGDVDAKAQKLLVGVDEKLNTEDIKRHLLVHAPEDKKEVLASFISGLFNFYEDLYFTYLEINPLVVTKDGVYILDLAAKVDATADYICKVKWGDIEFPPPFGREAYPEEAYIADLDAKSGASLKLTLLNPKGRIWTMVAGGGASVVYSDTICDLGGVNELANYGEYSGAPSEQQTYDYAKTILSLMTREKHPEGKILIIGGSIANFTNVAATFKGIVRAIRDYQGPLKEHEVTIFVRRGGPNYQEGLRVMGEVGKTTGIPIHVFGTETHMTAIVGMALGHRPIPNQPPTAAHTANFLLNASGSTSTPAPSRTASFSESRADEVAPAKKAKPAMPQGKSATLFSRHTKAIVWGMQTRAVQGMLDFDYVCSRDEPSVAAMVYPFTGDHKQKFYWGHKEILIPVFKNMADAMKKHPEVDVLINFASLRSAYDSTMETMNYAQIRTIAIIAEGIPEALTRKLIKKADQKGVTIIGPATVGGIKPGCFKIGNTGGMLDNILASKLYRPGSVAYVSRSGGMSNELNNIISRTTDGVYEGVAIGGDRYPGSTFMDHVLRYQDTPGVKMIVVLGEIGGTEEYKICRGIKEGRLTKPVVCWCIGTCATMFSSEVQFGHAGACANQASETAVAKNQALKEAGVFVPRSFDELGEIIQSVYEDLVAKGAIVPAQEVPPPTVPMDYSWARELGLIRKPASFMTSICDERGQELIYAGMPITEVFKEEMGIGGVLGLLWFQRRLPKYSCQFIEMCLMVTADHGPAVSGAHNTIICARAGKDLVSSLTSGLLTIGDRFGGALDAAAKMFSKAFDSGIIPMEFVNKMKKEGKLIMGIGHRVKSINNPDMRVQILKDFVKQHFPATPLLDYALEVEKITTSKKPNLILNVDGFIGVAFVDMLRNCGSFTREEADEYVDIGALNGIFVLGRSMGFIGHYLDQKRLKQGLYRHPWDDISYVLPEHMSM

[3] = In Vitro evaluation for the CF1 liver enzyme activity on Acyl cholesterol acyltransferase at concentration 50 uM; how it was run: as §1
[4] = molecular target: Cholesterol 7-alpha-hydroxylase (Cytochrome P450 7A1) (Mus musculus, UniProt Q64505); experiment: In vitro percent Cholesterol 7-alpha-hydroxylase activity in mouse CF1 liver microsomes at 100 uM; design: species or system Microsome; details: read-out: Control
How it was run: (§2)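 Mouse liver enzymes assayed in vitro on 10% homogenates of CF1 male mouse liver, with test drug added at 50–200 μM. Each enzyme follows a published procedure. Protein is measured by Lowry. Activity is given as % of untreated control (X ± SD, N = 6).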

[5] = molecular target: T2, 3-hydroxy-3-methylglutaryl-coenzyme A reductase (Mus musculus) (UniProt Q01237); experiment: In Vitro evaluation for the CF1 liver enzyme activity on HMG CoA reductase at concentration 200 uM; how it was run: as §1
T2 sequence (whole entry): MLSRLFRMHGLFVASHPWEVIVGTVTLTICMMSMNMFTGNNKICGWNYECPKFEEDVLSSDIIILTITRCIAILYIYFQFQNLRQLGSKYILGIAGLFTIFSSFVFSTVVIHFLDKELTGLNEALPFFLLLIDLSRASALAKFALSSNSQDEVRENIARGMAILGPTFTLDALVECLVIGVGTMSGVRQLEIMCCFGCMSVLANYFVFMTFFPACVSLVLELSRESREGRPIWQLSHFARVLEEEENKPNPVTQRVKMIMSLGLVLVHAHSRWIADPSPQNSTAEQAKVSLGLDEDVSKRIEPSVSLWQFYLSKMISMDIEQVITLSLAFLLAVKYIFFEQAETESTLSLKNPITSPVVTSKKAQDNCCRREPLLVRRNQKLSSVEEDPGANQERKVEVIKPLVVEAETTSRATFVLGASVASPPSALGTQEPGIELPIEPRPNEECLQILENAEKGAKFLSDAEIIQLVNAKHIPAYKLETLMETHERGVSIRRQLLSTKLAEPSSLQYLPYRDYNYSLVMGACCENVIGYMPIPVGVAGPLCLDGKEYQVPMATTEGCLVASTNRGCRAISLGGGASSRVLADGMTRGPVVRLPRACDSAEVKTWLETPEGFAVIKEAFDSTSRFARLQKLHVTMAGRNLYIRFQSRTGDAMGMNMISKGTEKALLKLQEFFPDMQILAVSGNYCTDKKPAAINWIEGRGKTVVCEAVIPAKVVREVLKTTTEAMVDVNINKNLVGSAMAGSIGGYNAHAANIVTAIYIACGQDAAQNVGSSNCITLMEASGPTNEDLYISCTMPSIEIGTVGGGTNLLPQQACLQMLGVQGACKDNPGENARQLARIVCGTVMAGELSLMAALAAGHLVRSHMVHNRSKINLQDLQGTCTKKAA

Mus musculus [6] = experiment: In Vivo effect for the hypolipidemic activity on Hepatic lipoprotein lipase in CF1 mice after 16 days administered orally at a dose of 40 mg/kg; format: functional; details: route oral
How it was run: (§3)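 CF1 male mice are dosed orally at 10–60 mg/kg per day for 16 days, with 1% CMC as the control vehicle. Liver is homogenized at 10% in 0.25 M sucrose + 0.001 M EDTA, pH 7.2. Enzymes are assayed by literature methods, with Lowry protein. Activity is given as % of control (X ± SD, N = 6), with p from Student's t test.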

Mus musculus [7] = species: Mus musculus; experiment: In Vitro evaluation for the CF1 liver enzyme activity on Mitochondrial citrate exchange at concentration 100 uM; format: functional; how it was run: as §2
Rattus norvegicus = experiment: Compound was evaluated for the hypolipidemic activity at 20 mg/kg per day orally for 14 days on triglycerides content in rat liver; format: functional; details: route oral
How it was run: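 Male Sprague–Dawley rats were dosed orally for 14 days. Liver, small intestine and a 24-h fecal collection were lipid-extracted. Extracts were assayed for cholesterol (modified Liebermann–Burchard), triglyceride (enzymatic kit), neutral lipids, phospholipids and protein. Values are % of 1% CMC vehicle control, mean ± SD, N = 6.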

Mus musculus [8] = species: Mus musculus; experiment: In Vitro evaluation for the CF1 liver enzyme activity on phosphatidate phosphohydrolase at concentration 200 uM; how it was run: as §2
Mus musculus [9] = species: Mus musculus; experiment: In Vitro evaluation for the CF1 liver enzyme activity on phosphatidate phosphohydrolase at concentration 50 uM; how it was run: as §2
Mus musculus [10] = experiment: In Vivo effect for the hypolipidemic activity on phosphatidate phosphohydrolase in CF1 mice after 16 days administered orally at a dose of 60 mg/kg; format: organism-based; design: dose 60 mg/kg; how it was run: as §3

Chain of Cholesterol 7-alpha-hydroxylase (Cytochrome P450 7A1) (Q64505 whole entry): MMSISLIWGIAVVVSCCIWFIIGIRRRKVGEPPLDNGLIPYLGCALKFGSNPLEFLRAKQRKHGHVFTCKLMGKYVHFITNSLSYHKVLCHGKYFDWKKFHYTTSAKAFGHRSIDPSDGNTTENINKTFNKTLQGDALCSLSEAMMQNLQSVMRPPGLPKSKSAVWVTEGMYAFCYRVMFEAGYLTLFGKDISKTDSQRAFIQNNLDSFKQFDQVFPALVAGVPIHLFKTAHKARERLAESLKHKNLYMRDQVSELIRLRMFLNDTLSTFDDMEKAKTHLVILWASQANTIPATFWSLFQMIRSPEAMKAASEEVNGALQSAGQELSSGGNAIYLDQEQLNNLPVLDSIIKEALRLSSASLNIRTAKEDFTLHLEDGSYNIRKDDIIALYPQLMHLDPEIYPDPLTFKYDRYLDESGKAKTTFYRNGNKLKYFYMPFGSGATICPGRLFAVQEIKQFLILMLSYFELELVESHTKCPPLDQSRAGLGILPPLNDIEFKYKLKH

SMILES: COc1ccc(C2C(=O)c3ccccc3C2=O)cc1 [ANISINDIONE]
- Control [1]: 67%
- Control [2]: 72%
- Control [3]: 94%
- activity at 100 µM [4]: 144%
- Control [5]: 105%
- Control (Mus musculus [6]): 89%
- Control (Mus musculus [7]): 38%
- Control (Rattus norvegicus): 37%
- Control (Mus musculus [8]): 11%
- Control (Mus musculus [9]): 36%
- Control (Mus musculus [10]): 100%
